The results in this text go back to ChEMBL document CHEMBL3259554, “Discovery, synthesis, and optimization of antimalarial 4(1H)-quinolone-3-diarylethers” (J Med Chem, 2014).

Where only a bound is given, the exact number is not on record here.

The subject of data set [1] is HepG2. Briefly: Cytotoxicity against human HepG2 cells after 24 hrs incubation by Alamar Blue assay. The format is cell-based. The settings on record: HepG2, 24 h. An outline of the steps:
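HepG2 cells grown in RPMI-1640 with 10% FBS and seeded at 2 × 10⁴ cells/well, attached overnight. Drug serially diluted from 10 mM DMSO stocks to 2.5 nM–10 μM and incubated 24–36 h. Medium then replaced and cells kept a further 24 h. Resazurin added (final 10 μM) for 3 h, fluorescence read at ex 560/em 590 nm. Run in triplicate; IC50 by nonlinear logistic regression.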

In data set [2] the test system is Liver microsome. Put plainly: Metabolic stability in human liver microsomes. The data set is classed as ADME. The essentials: (§1)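 Compound at 1 μM incubated at 37 °C with liver microsomes (0.4 mg protein/mL) in 0.1 M phosphate pH 7.4. Started with an NADPH-regenerating system plus MgCl₂ and quenched with cold acetonitrile at time points up to 60 min. Parent loss followed by LC-MS and fitted to first-order decay to give half-life and intrinsic clearance. E_H used liver blood flow of 20.7 (human) or 55.2 (rat) mL/min/kg.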

In data set [3] the test system is Plasmodium yoelii. Put plainly: Antimalarial activity against Plasmodium yoelii MR4 MRA-428 infected in mouse CF1 assessed as reduction on parasite burden administered through oral gavage once daily for 4 days. The format is functional. The settings on record: MR4 MRA-428, po, 96 h. The essentials: (§2)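 P. yoelii-infected mice, randomly grouped in fours; dosing began day after inoculation (day 1), once daily by oral gavage in PEG-400 for four successive days; initial doses 0.1, 0.3, 1.0, 3.0, 10 mg/kg/day, range adjusted as needed. Day-5 Giemsa-smear parasitemia vs drug-free controls; ED50 derived graphically. Cure = parasite free 30 days after last dose; cure dose termed non-recrudescence dose.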

Data set [4] relates to Plasmodium falciparum. Put plainly: Antimalarial activity against chloroquine-sensitive Plasmodium falciparum D6 MRA-285 infected in human red blood cells assessed as suppression of parasitemia after 72 hrs by SYBR Green I-based fluorescence method. The format is functional, organism-based. Particulars: D6 MRA-285, 72 h. The essentials:
(§3)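 Asynchronous parasites in human erythrocytes, RPMI-1640 with HEPES, hypoxanthine, glucose, glutamine, 0.5% Albumax II; 2% hematocrit, 0.2% initial parasitemia. Triplicate 2-fold dilutions from 1 μM (lower start if needed), 72 h at 37 °C under 5% O2/5% CO2/90% N2. SYBR Green I dye-detergent added, 1 h dark at room temperature, fluorescence read. EC50 averaged over at least three determinations.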

The nature of data set [5]: Inhibition of cytochrome bc1 complex isolated from trophozoite stage Plasmodium falciparum. An outline of the steps: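 P. falciparum mitochondrial preparation assayed for cytochrome c reductase at 35 °C in a stirred cuvette. Buffer: 100 μM decylubiquinol, 100 μM horse heart cytochrome c, 0.1 mg/mL dodecyl maltoside, 60 mM HEPES pH 7.4, 10 mM malonate, 1.0 mM EDTA, 2.0 mM KCN. Baseline subtracted from the initial rate; activity expressed as a fraction of uninhibited control.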

Data set [6] in a line: Inhibition of human cytochrome bc1 complex derived from HEK293 cell mitochondria using 50 uM decylubiquinol as substrate. An outline of the steps:
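Mitochondria isolated from HEK-293 cells by Dounce homogenization and differential centrifugation, dispersed in 2 mg/mL dodecyl maltoside for 45 min on ice, then clarified. Baseline-subtracted initial rates expressed as a fraction of uninhibited control.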

Data set [7] relates to Liver microsome. Briefly: Metabolic stability in rat liver microsomes. The format is ADME. The essentials: as §1
Data set [8] in a line: Antimalarial activity against multidrug-resistant Plasmodium falciparum Dd2 MRA-156 infected in human red blood cells assessed as suppression of parasitemia after 72 hrs by SYBR Green I-based fluorescence method. The format is functional. The essentials:
as §3

The subject of data set [9] is Plasmodium falciparum. Put plainly: Antimalarial activity against atovaquone-resistant clinical isolate Plasmodium falciparum TM90-C2B infected in human red blood cells assessed as suppression of parasitemia after 72 hrs by SYBR Green I-based fluorescence method. The data set is classed as functional, organism-based. The essentials: as §3
Data set [10] in a line: Selectivity ratio of IC50 for human cytochrome bc1 complex to EC50 for Plasmodium falciparum cytochrome bc1 complex.
In data set [11] the test system is Plasmodium yoelii. Put plainly: Antimalarial activity against Plasmodium yoelii MR4 MRA-428 infected in mouse CF1 assessed as dose required to achieve cure measured as 30 days survival administered through oral gavage once daily for 4 days. The data set is classed as functional. An outline of the steps: as §2

For the molecule `COc1cc2[nH]c(C)c(-c3ccc(Oc4ccc(OC(F)(F)F)cc4)cc3)c(=O)c2cc1Cl`, the IC50 in data set [1] and in data set [6] was more than 10 µM throughout. Moreover, the Stability entry in [2] and in data set [7] was “Stable” throughout. For the same molecule, the ED50 in data set [3] stood at 0.02 mg/kg/day. The ED90 in [3] was determined as 0.06 mg/kg/day. Moreover, the EC50 in data set [4] amounted to 2.2 nM; in data set [5] it was 0.56 nM; in data set [8], 2.5 nM; in [9], 1.4 nM. In addition, in [10], the Ratio IC50/EC50 was more than 20000. Also, the NRD in data set [11] amounted to 0.3 mg/kg/day.
